Results reported in ChEMBL document CHEMBL1151761, “Radiohalogenated prostate-specific membrane antigen (PSMA)-based ureas as imaging agents for prostate cancer” (J Med Chem, 2008).

Key:
Type in all cases: ADME, organism-based
[1] = Ratio of drug level in tumor to large intestine of human PSMA expressing PC3 PIP and PSMA deficient human PC3 flu cells xenografted SCID mouse at 2 uCi, iv after 2 hrs; settings: in vivo
Procedure, shortened: (§1)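 Male SCID mice carried subcutaneous PSMA+ PC-3 PIP (left shoulder) and PC-3 flu (right shoulder) xenografts, 1-5 × 10^6 cells in HBSS, and were used at 3-5 mm tumor diameter. Tail-vein injection of 2 µCi radioligand; four mice per time point, killed by cervical dislocation. %ID/g from a standard dilution of the dose, decay-corrected, mean ± SD; PIP tumor:organ ratios.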

[2] = Ratio of drug level in tumor to blood of human PSMA expressing PC3 PIP and PSMA deficient human PC3 flu cells xenografted SCID mouse at 2 uCi, iv after 60 mins
Procedure, shortened: (§2)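 Male SCID mice carried subcutaneous xenografts of PSMA+ PC-3 PIP cells behind the left shoulder and PSMA− PC-3 flu cells behind the right (1–5 × 10^6 cells in HBSS), used at a tumour diameter of 3–5 mm. Each mouse received 2 μCi of radioiodinated tracer via the tail vein. Tissues were harvested at each time point for %ID/g against a standard dilution of the dose, decay-corrected. Ratios are PIP tumour:organ.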

[3] = Ratio of drug level in tumor to stomach of human PSMA expressing PC3 PIP and PSMA deficient human PC3 flu cells xenografted SCID mouse at 2 uCi, iv after 5 hrs; settings: in vivo
Procedure, shortened: (§3)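 Male SCID mice carried subcutaneous xenografts: PSMA+ PC-3 PIP behind the left shoulder and PSMA− PC-3 flu behind the right, 1–5 × 10^6 cells in HBSS. Mice were used at 3–5 mm tumor diameter. 2 μCi was given by tail vein, and 4 mice per time point were killed by cervical dislocation. %ID/g came from a standard dilution of the dose, decay-corrected. Ratio is PIP tumor %ID/g to organ %ID/g.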

Lung [4] = assay: Biodistribution in lung of PSMA expressing human PC3 PIP and PSMA deficient human PC3 flu cells xenografted SCID mouse at 2 uCi, iv after 30 mins; settings: in vivo, 0.5 h
[5] = Ratio of drug level in PC3 PIP tumor to PC3 flu tumor of human PSMA expressing PC3 PIP and PSMA deficient human PC3 flu cells xenografted SCID mouse at 2 uCi, iv after 2 hrs; settings: in vivo; procedure, shortened: as §1
Liver [6] = assay: Biodistribution in liver of PSMA expressing human PC3 PIP and PSMA deficient human PC3 flu cells xenografted SCID mouse at 2 uCi, iv after 2 hrs; settings: in vivo
[7] = Ratio of drug level in tumor to liver of human PSMA expressing PC3 PIP and PSMA deficient human PC3 flu cells xenografted SCID mouse at 2 uCi, iv after 5 hrs; settings: in vivo; procedure, shortened: as §1
[8] = Ratio of drug level in tumor to lung of human PSMA expressing PC3 PIP and PSMA deficient human PC3 flu cells xenografted SCID mouse at 2 uCi, iv after 5 hrs; settings: in vivo; procedure, shortened: as §1
[9] = Ratio of drug level in tumor to small intestine of human PSMA expressing PC3 PIP and PSMA deficient human PC3 flu cells xenografted SCID mouse at 2 uCi, iv after 30 mins; settings: in vivo, 0.5 h; procedure, shortened: as §3
[10] = Ratio of drug level in tumor to liver of human PSMA expressing PC3 PIP and PSMA deficient human PC3 flu cells xenografted SCID mouse at 2 uCi, iv after 60 mins; settings: in vivo, 1 h; procedure, shortened: as §1
Blood = assay: Biodistribution in blood of PSMA expressing human PC3 PIP and PSMA deficient human PC3 flu cells xenografted SCID mouse at 2 uCi, iv after 5 hrs; settings: in vivo
Lung [11] = assay: Biodistribution in lung of PSMA expressing human PC3 PIP and PSMA deficient human PC3 flu cells xenografted SCID mouse at 2 uCi, iv after 5 hrs; settings: in vivo
Urinary bladder [12] = assay: Biodistribution in bladder of PSMA expressing human PC3 PIP and PSMA deficient human PC3 flu cells xenografted SCID mouse at 2 uCi, iv after 5 hrs; settings: in vivo
[13] = Ratio of drug level in tumor to blood of human PSMA expressing PC3 PIP and PSMA deficient human PC3 flu cells xenografted SCID mouse at 2 uCi, iv after 2 hrs; procedure, shortened: as §2
Spleen = assay: Biodistribution in spleen of PSMA expressing human PC3 PIP and PSMA deficient human PC3 flu cells xenografted SCID mouse at 2 uCi, iv after 5 hrs; settings: in vivo
Urinary bladder [14] = assay: Biodistribution in bladder of PSMA expressing human PC3 PIP and PSMA deficient human PC3 flu cells xenografted SCID mouse at 2 uCi, iv after 2 hrs; settings: in vivo
[15] = Ratio of drug level in tumor to blood of human PSMA expressing PC3 PIP and PSMA deficient human PC3 flu cells xenografted SCID mouse at 2 uCi, iv after 5 hrs; procedure, shortened: as §2
[16] = Ratio of drug level in tumor to large intestine of human PSMA expressing PC3 PIP and PSMA deficient human PC3 flu cells xenografted SCID mouse at 2 uCi, iv after 5 hrs; settings: in vivo; procedure, shortened: as §1
Stomach = assay: Biodistribution in stomach of PSMA expressing human PC3 PIP and PSMA deficient human PC3 flu cells xenografted SCID mouse at 2 uCi, iv after 2 hrs; settings: in vivo
[17] = Ratio of drug level in tumor to pancreas of human PSMA expressing PC3 PIP and PSMA deficient human PC3 flu cells xenografted SCID mouse at 2 uCi, iv after 30 mins; settings: in vivo, 0.5 h; procedure, shortened: as §1
Kidney = assay: Biodistribution in kidney of PSMA expressing human PC3 PIP and PSMA deficient human PC3 flu cells xenografted SCID mouse at 2 uCi, iv after 5 hrs; settings: in vivo
[18] = Biodistribution in PC3 flu tumor of PSMA expressing human PC3 PIP and PSMA deficient human PC3 flu cells xenografted SCID mouse at 2 uCi, iv after 60 mins; settings: in vivo, 1 h; procedure, shortened: as §1
[19] = Biodistribution in small intestine of PSMA expressing human PC3 PIP and PSMA deficient human PC3 flu cells xenografted SCID mouse at 2 uCi, iv after 30 mins; settings: in vivo, 0.5 h; procedure, shortened: as §1
[20] = Ratio of drug level in tumor to blood of human PSMA expressing PC3 PIP and PSMA deficient human PC3 flu cells xenografted SCID mouse at 2 uCi, iv after 30 mins; procedure, shortened: as §2
Muscle tissue [21] = assay: Biodistribution in muscle of PSMA expressing human PC3 PIP and PSMA deficient human PC3 flu cells xenografted SCID mouse at 2 uCi, iv after 2 hrs; settings: in vivo
Heart [22] = assay: Biodistribution in heart of PSMA expressing human PC3 PIP and PSMA deficient human PC3 flu cells xenografted SCID mouse at 2 uCi, iv after 60 mins; settings: in vivo, 1 h
Muscle tissue [23] = assay: Biodistribution in muscle of PSMA expressing human PC3 PIP and PSMA deficient human PC3 flu cells xenografted SCID mouse at 2 uCi, iv after 30 mins; settings: in vivo, 0.5 h
Liver [24] = assay: Biodistribution in liver of PSMA expressing human PC3 PIP and PSMA deficient human PC3 flu cells xenografted SCID mouse at 2 uCi, iv after 5 hrs; settings: in vivo
Heart [25] = assay: Biodistribution in heart of PSMA expressing human PC3 PIP and PSMA deficient human PC3 flu cells xenografted SCID mouse at 2 uCi, iv after 30 mins; settings: in vivo, 0.5 h

SMILES: O=C(O)CC[C@H](NC(=O)N[C@@H](CCCCNC(=O)c1ccc([18F])cc1)C(=O)O)C(=O)O
- Ratio [1]: 19
- Kp at 1 h [2]: 9
- Ratio [3]: 88
- Drug uptake (Lung [4]): 1.7 % ID/g
- Ratio [5]: 15
- Drug uptake (Liver [6]): 11.7 % ID/g
- Ratio [7]: 3.5
- Ratio [8]: 35
- Ratio [9]: 5
- Ratio [10]: 1
- Drug uptake (Blood): 0.03 % ID/g
- Drug uptake (Lung [11]): 0.1 % ID/g
- Drug uptake (Urinary bladder [12]): 5.2 % ID/g
- Kp at 2 h [13]: 9
- Drug uptake (Spleen): 1 % ID/g
- Drug uptake (Urinary bladder [14]): 11 % ID/g
- Kp at 5 h [15]: 117
- Ratio [16]: 6
- Drug uptake (Stomach): 0.3 % ID/g
- Ratio [17]: 11
- Drug uptake (Kidney): 14 % ID/g
- Drug uptake [18]: 0.3 % ID/g
- Drug uptake [19]: 1.7 % ID/g
- Kp at 0.5 h [20]: 3
- Drug uptake (Muscle tissue [21]): 0.2 % ID/g
- Drug uptake (Heart [22]): 0.2 % ID/g
- Drug uptake (Muscle tissue [23]): 2.4 % ID/g
- Drug uptake (Liver [24]): 1 % ID/g
- Drug uptake (Heart [25]): 0.8 % ID/g
